E-sel inducer: E-selectin induction in HUVECs, primary screen, imaging, HUVEC, immunofluorescence imaging, single point | activation, % at 7.58 µM | 260,000 compounds, 0.37% hits | normalized: neutral wells 0, TNF-alpha wells 100 | AID 686992, 2013 | P16581;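 active = mean E-selectin-positive cell signal at least 10% of the positive control, reached in at least 60% of replicates, without over 20% cell loss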
Target sequence (P16581 whole entry, looked up): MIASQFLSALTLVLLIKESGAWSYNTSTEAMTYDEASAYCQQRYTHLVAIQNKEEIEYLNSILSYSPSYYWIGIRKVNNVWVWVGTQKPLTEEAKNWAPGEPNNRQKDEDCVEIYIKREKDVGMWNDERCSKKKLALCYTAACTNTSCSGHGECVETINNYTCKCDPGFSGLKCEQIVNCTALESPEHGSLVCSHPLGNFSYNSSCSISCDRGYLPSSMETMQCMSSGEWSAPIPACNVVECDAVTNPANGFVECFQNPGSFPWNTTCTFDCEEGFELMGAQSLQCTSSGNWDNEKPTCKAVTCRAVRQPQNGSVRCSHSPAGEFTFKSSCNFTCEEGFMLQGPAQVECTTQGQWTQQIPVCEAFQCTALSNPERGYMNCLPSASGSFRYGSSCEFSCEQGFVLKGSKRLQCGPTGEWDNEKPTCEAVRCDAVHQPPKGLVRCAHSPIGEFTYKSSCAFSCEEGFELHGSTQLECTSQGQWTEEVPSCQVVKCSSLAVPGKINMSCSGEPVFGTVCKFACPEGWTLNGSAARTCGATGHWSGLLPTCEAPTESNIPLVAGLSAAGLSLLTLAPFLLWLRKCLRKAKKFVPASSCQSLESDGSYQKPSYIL
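assay system = HUVEC, human umbilical vein endothelial cells | input = 3,000 HUVEC seeded per well | medium = EGM-2 growth medium on 0.1% gelatin-coated wells | dosing = one compound dose added by pin transfer | signal = immunofluorescence imaging | read-out basis = % PE-positive cells | control set = TNF-alpha, DMSO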
DENV2 CPE rescue: inhibitors of DENV2 cytopathic effect, primary screen, cell-based, plate reader, single concentration; 350,000 compounds, 1.7% hits; CPE inhibition, % at 9.99 µM; DENV2-infected cells, cytopathic effect rescue; in the data active = CPE inhibition above about 20%, passing the limit was not always enough; tested in BHK-21 cells
SIRT5 block: SIRT5 desuccinylase inhibitors, primary screen, biochemical, fluorescence imaging, single point, set 5; inhibition, % at 15 µM; Purified SirT5, succinyl-peptide AMC, trypsin-coupled fluorescence; 330,000 compounds, 1.1% hits; AID 652115, 2013; NAD-dependent protein deacylase sirtuin-5, mitochondrial (Homo sapiens), Q9NXA8; in the data active = inhibition above about 15%
A number is an active result. Rows were chosen to be rich in hits. Some 2.8% of all compounds tested hit in one or more screens of this group.

C[C@@H]1CN([C@H](C)CO)C(=O)Cc2cc(NC(=O)Nc3cccc4ccccc34)ccc2O[C@@H]1CN(C)C(=O)NC1CCCCC1 was read as DENV2 CPE rescue 22 and SIRT5 block inactive.
`O=C(Cc1ccccc1)c1ccc(Cl)cc1` gave DENV2 CPE rescue inactive and SIRT5 block inactive.
C[C@H]1CN([C@@H](C)CO)C(=O)c2cc(NS(=O)(=O)c3ccc(Cl)cc3)ccc2O[C@@H]1CN(C)S(=O)(=O)c1ccc(F)cc1 was read as E-sel inducer inactive, DENV2 CPE rescue inactive and SIRT5 block inactive.
Screening Cc1ccccc1S(=O)(=O)N(C)C[C@H]1OCc2ccccc2-c2c(n(C)c3ccccc23)C(=O)N([C@H](C)CO)C[C@H]1C returned E-sel inducer inactive, DENV2 CPE rescue inactive and SIRT5 block 16.
Screening O=C(c1ccc(CNc2c(N3CCCC3)c(=O)c2=O)cc1)N1CCN(C2CCCCC2)CC1 returned E-sel inducer inactive, DENV2 CPE rescue 78 and SIRT5 block inactive.
COc1ccc(NC(=O)N(C)C[C@@H]2Oc3c(NC(=O)Nc4ccc(F)cc4)cccc3C(=O)N([C@@H](C)CO)C[C@H]2C)cc1 was read as E-sel inducer inactive, DENV2 CPE rescue 34.4 and SIRT5 block inactive.
Screening C[C@H](CO)N1C[C@H](C)[C@H](CN(C)C(=O)Nc2ccccc2)Oc2c(NS(=O)(=O)c3ccccc3)cccc2C1=O returned DENV2 CPE rescue inactive and SIRT5 block inactive.
Screening COC(=O)c1cc(-c2ccc(Cl)cc2)n[nH]1 returned DENV2 CPE rescue inactive.
Screening Cc1ccc(N(CN2C(=O)c3ccccc3C2=O)C(=O)c2ccc([N+](=O)[O-])cc2[N+](=O)[O-])cc1 returned E-sel inducer inactive and SIRT5 block 112.0.
O=c1cc(-c2cccc(F)c2)[nH]c2ccccc12 was read as E-sel inducer inactive, DENV2 CPE rescue 36 and SIRT5 block inactive.
COc1ccc(S(=O)(=O)Nc2cccc3c2O[C@H](CN(C)S(=O)(=O)c2ccc(C)cc2)[C@@H](C)CN([C@H](C)CO)C3=O)cc1 was read as E-sel inducer inactive and DENV2 CPE rescue inactive.
For CCCNC(=O)N1C[C@@H]2N[C@H](C1)C2c1ccc(-c2ccc(F)cc2)cc1 (stereo partly specified) the results were E-sel inducer inactive, DENV2 CPE rescue inconclusive and SIRT5 block inactive.
Cc1ccc(S(=O)(=O)N(C)C[C@@H]2OCCCC[C@H](C)Oc3ccc(NC(=O)c4ccccc4)cc3C(=O)N([C@H](C)CO)C[C@H]2C)cc1 was read as DENV2 CPE rescue inactive and SIRT5 block inactive.
For COc1ccc2c3c(n(C)c2c1)[C@@H](CO)N(S(C)(=O)=O)CC31CCN(C(=O)C2CC2)CC1 the results were E-sel inducer inactive and DENV2 CPE rescue inactive.
Screening CC1OC(CCc2cccc(Cl)c2)Cc2[nH]c(=S)[nH]c(=O)c21 (stereo unspecified) returned E-sel inducer inactive and DENV2 CPE rescue 40.
Screening CCCC#Cc1cnc2c(c1)C(=O)N([C@@H](C)CO)C[C@H](C)[C@H](CN(C)C(=O)c1ccc3c(c1)OCO3)O2 returned E-sel inducer inactive, DENV2 CPE rescue inactive and SIRT5 block inactive.
`CN(C)CC(=O)N[C@@H]1CC[C@@H](CCNC(=O)C2CCCC2)O[C@H]1CO` gave E-sel inducer inactive, DENV2 CPE rescue inactive and SIRT5 block inactive.
Screening COCC#Cc1ccc([C@H]2[C@@H](CO)N3CCCCN(S(=O)(=O)c4cccc(OC)c4)C[C@H]23)cc1 returned E-sel inducer inactive.
`COc1ccc2c(c1)CCC(=O)[C@H](O)C[C@H](c1ccccc1)OC2=O` gave E-sel inducer inactive, DENV2 CPE rescue inconclusive and SIRT5 block inactive.
Screening CCNC(=O)C[C@H]1CC[C@H]2[C@@H](COC[C@H](O)CN2C(=O)C2CC2)O1 returned E-sel inducer inactive, DENV2 CPE rescue inactive and SIRT5 block inactive.
Screening COc1ccc(-c2cn(CC[C@H]3CC[C@@H](NC(=O)NC(C)C)[C@H](CO)O3)nn2)cc1 returned E-sel inducer inactive, DENV2 CPE rescue inactive and SIRT5 block inactive.
`Fc1ccccc1-c1nc(-c2ccncc2)no1` gave E-sel inducer inactive, DENV2 CPE rescue inactive and SIRT5 block inactive.
Screening CCC(=O)N[C@H]1C[C@@H]2O[C@H](CO)CC[C@@H]2O[C@@H]1CCc1ccc(-c2cccc(OC)c2)cc1 returned DENV2 CPE rescue inactive and SIRT5 block inactive.
CCOc1ccccc1N(C)C(=O)c1cn(CC)c(=O)c2cc(OC)c(OC)cc12 was read as E-sel inducer inactive, DENV2 CPE rescue inactive and SIRT5 block 20.
Screening Cc1[nH]c2ccccc2c1CC(=O)Nc1ccc(N(C)c2cccnc2)c(-c2cccc(Cl)c2)c1 returned E-sel inducer inactive and DENV2 CPE rescue 43.
COCC(=O)N(C)C[C@@H]1Oc2cc(C3=CCCC3)ccc2S(=O)(=O)N([C@H](C)CO)C[C@@H]1C was read as E-sel inducer inactive, DENV2 CPE rescue inactive and SIRT5 block inactive.
Cc1[nH]c(C)c(S(=O)(=O)N2CCCCC2)c1C(=O)N1CCCC1 was read as E-sel inducer 85.3, DENV2 CPE rescue inactive and SIRT5 block inactive.
`COc1ccc(OC)c(NC(=O)C2CCN(S(C)(=O)=O)CC2)c1` gave DENV2 CPE rescue inactive and SIRT5 block inactive.
For COc1ccc(NC(=O)N(C)C[C@H]2Oc3c(NC(=O)CCCCCC(=O)Nc4ccccc4N)cccc3C(=O)N([C@@H](C)CO)C[C@H]2C)cc1 the results were E-sel inducer inactive and DENV2 CPE rescue 33.6.
For COc1ccc(CN(C)C[C@H]2OCCCC[C@@H](C)Oc3ccc(NC(=O)Nc4ccccc4)cc3C(=O)N([C@@H](C)CO)C[C@H]2C)cc1 the results were E-sel inducer inactive and DENV2 CPE rescue inactive.
For CCC(=O)N1[C@H](CO)[C@H](c2ccc(-c3ccccc3)cc2)[C@H]1CN(CC)C(C)=O the results were E-sel inducer inactive, DENV2 CPE rescue inactive and SIRT5 block 30.0.
CCNc1ccc(S(=O)(=O)NCCN(C)C)cc1[N+](=O)[O-] was read as E-sel inducer inactive, DENV2 CPE rescue inactive and SIRT5 block inactive.
For CCC(=O)Nc1ccc2c(c1)OC[C@@H](C)N(Cc1ccncc1)C[C@@H](C)[C@H](OC)CN(C)C2=O the results were E-sel inducer inactive, DENV2 CPE rescue inactive and SIRT5 block inactive.
`Cc1csc(/C(=N/OC(=O)c2ccco2)C(N)=O)n1` gave DENV2 CPE rescue 35 and SIRT5 block inactive.
Cc1cccc(C)c1NC(=O)CCCN1C(=O)C(c2ccccc2)Oc2cccnc21 (stereo unspecified) was read as DENV2 CPE rescue inconclusive and SIRT5 block inactive.
Screening Cc1cccc(NC(=O)c2nc[nH]c2C(=O)NC[C@H](C)O)c1 returned E-sel inducer inactive, DENV2 CPE rescue inactive and SIRT5 block 27.

Assay outcomes as filed in PubChem.
